Measured values: PubChem BioAssay AID652163 (Broad Institute, 2013)
Values joined by “and” are separate entries in the source; they are usually repeats but may differ in a detail not shown here. Equal entries are not always repeated. In all, about 360,000 compounds went through this assay and about 500 (0.14%) were called active.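 Rule for the calls: active = mean inhibition of at least 70% across replicates, with every replicate also reaching that level; inconclusive = mean inhibition reaches 70% but some replicates fall short; inactive = mean inhibition below 70%.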 Only a selection was taken, and actives are over-represented in it overall. The source holds several records for some structures; these can differ, active in one and inactive in another.

Biological target: Protein S100-A4 (Homo sapiens) (UniProt P26447)
Test: inhibitors of S100A4-myosin IIA peptide binding, primary screen, biochemical, fluorescence polarization, TAMRA-MyoIIA peptide (AID 652163)
Details: at 10.7 µM, stronger effect = higher value
In short: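 Material: human S100A4 monomer with TAMRA-labelled myosin IIA peptide; buffer or medium: HEPES pH 7.2 with CaCl2, KCl, NaCl, DTT, Triton; compound dosing: one concentration per compound; schedule: 5 min incubation before reading; benchmarks: neutral control DMSO, positive control TFP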

Chain of Protein S100-A4 (Homo sapiens) (P26447 whole entry, looked up): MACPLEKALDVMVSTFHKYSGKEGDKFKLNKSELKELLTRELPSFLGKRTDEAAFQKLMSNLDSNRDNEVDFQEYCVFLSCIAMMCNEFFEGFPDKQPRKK

Compound | inhibition
CCCNC(=O)N1C[C@H](O)COC[C@H]2O[C@@H](CC(=O)NCc3ccncn3)CC[C@@H]21 | 1.59% (inactive)
CC(C)C#Cc1ccc2c(c1)O[C@@H](CN(C)C(=O)NC(C)C)[C@H](C)CN([C@H](C)CO)S2(=O)=O | 106% (active)
CN1CCN(C(=O)C[C@H]2CC[C@H]3[C@@H](COC[C@H](O)CN3C(=O)c3ccc(F)cc3)O2)CC1 | -6.97% (inactive)
C[C@H]1CN([C@@H](C)CO)C(=O)CCCn2cc(nn2)CO[C@@H]1CN(C)S(=O)(=O)c1cccs1 | 1.44% (inactive) and -0.084% (inactive)
CN(C)C(=O)C[C@H]1C[C@@H]2c3cc(NC(=O)NC4CCCCC4)ccc3O[C@@H]2[C@@H](CO)O1 | 12.2% (inactive)
CC(C)CC#Cc1ccc([C@@H]2[C@@H](CO)N3C(=O)CN(C(=O)Nc4ccc(F)cc4)C[C@H]23)cc1 | -1.01% (inactive)
Cc1noc(C)c1S(=O)(=O)N(C)C[C@H]1OCc2cn(nn2)CCCC(=O)N([C@H](C)CO)C[C@H]1C | -10.8% (inactive)
O=C(Nc1ccccc1F)N[C@H]1CC[C@@H](CCNS(=O)(=O)c2ccc(F)cc2)O[C@@H]1CO | -5.07% (inactive)
COc1cccc(C(=O)Nc2ccc3c(c2)OC[C@H](C)NC[C@H](C)[C@H](OC)CN(C)C3=O)c1 | -5.1% (inactive)
CO[C@@H]1CN(C)C(=O)c2ccc(NS(=O)(=O)c3cccc(F)c3)cc2OC[C@H](C)N(C(=O)Cc2cccnc2)C[C@@H]1C | 0.669% (inactive)
O=C([C@@H]1[C@@H](CO)[C@@H]2Cn3c(ccc(-c4ccccc4F)c3=O)[C@H]1N2C(=O)C1CCC1)N1CCCCC1 | 3.88% (inactive)
COc1ccc(CN(C)C[C@H]2Oc3c(NC(=O)Nc4ccccc4)cccc3C(=O)N([C@@H](C)CO)C[C@@H]2C)cc1 | 91.2% (active)
CN1c2ccc(-c3cccc(F)c3)cc2[C@H]2[C@H](CCN2C(=O)c2cccc(F)c2)[C@H]1CO | -3.81% (inactive)
COCCNC(=O)[C@H]1[C@H](CO)[C@H]2Cn3c(ccc(-c4ccccc4F)c3=O)[C@H]2N1C(=O)C1CCC1 | -0.238% (inactive)
Nc1ncnc2c1ncn2C1OC(CO)CC1O (stereo not drawn) | 0.763% (inactive)
N#C[C@@H]1[C@@H](c2ccc(-c3ccccc3)cc2)[C@@H](CO)N1C(=O)Cc1ccccc1 | 9.02% (inactive)
C[C@@H]1CN([C@H](C)CO)C(=O)c2cc(NC(=O)Cn3cnnn3)ccc2O[C@@H]1CN(C)CC1CC1 | 13.2% (inactive)
C[C@@H]1CN([C@@H](C)CO)S(=O)(=O)c2ccc(C#CCC3CCCC3)cc2O[C@H]1CN(C)Cc1ccc(C(=O)O)cc1 | -3.27% (inactive)
C[C@@H]1CN([C@@H](C)CO)C(=O)Cc2cc(NS(C)(=O)=O)ccc2O[C@@H]1CN(C)Cc1ccc2c(c1)OCO2 | -41.9% (inactive)
COc1ccccc1S(=O)(=O)N[C@@H]1C=C[C@H](CC(=O)N2CCN(C)CC2)O[C@@H]1CO | 59.7% (inactive)
CC(C)NC(=O)N(C)C[C@H]1Oc2ccc(NS(C)(=O)=O)cc2CC(=O)N([C@@H](C)CO)C[C@@H]1C | 6.04% (inactive)

Compound | inhibition
COc1ccccc1NC(=O)N[C@H]1CC[C@H](CCNS(=O)(=O)c2ccc(Cl)cc2)O[C@H]1CO | 107% (active)
CCn1c(=S)[nH]c2cc(S(=O)(=O)N3CCOCC3)ccc21 | -2.43% (inactive)
C=CCN1C(=O)[C@]2(O[C@H](CCn3cc(CCO)nn3)[C@@H]([Si](C)(C)c3ccc(OC)cc3)[C@@H]2C)c2cc(N3CCOC3=O)ccc21 | 10.3% (inactive)
C[C@H](CO)N1C[C@H](C)[C@@H](CN(C)C(=O)Nc2ccccc2)Oc2ncc(C3=CCCC3)cc2C1=O | 2.15% (inactive)
CCCN1[C@H](C(=O)N2CCCCC2)[C@@H](CO)[C@@H]2Cn3c(ccc(-c4ccccc4F)c3=O)[C@@H]21 | 89.8% (active)
CO[C@H]1CN(C)C(=O)c2cc(NC(=O)C3CC3)ccc2OC[C@H](C)N(C(=O)CN(C)C)C[C@H]1C | 99.6% (active)
Cc1cccc(S(=O)(=O)N2C[C@@H]3[C@H](c4ccccc42)[C@@H](CO)N3C(=O)c2ccccc2)c1 | 3.03% (inactive)
CO[C@H]1CC[C@H]2CCN(C)C(=O)C[C@@H](c3ccccc3)CN(C)C(=O)c3cccc(C#N)c3OC[C@@H]1O2 | 0.912% (inactive)
C[C@@H]1CN([C@@H](C)CO)C(=O)c2cc(NS(=O)(=O)c3cn(C)cn3)ccc2O[C@@H]1CN(C)C(=O)NC1CCCCC1 | 12.5% (inactive)
CCCN1C[C@@H](C)[C@@H](OC)CN(C)C(=O)c2cc(NC(=O)CC(F)(F)F)ccc2OC[C@H]1C | -32.9% (inactive)
C[C@H](CO)N1C[C@H](C)[C@H](CN(C)S(=O)(=O)c2cccs2)OCCCC[C@H](C)Oc2ccc(NC(=O)CCCN(C)C)cc2C1=O | 1.4% (inactive)
CCCNC(=O)N1CC(=O)N2[C@@H](CO)[C@H](c3ccc(-c4ccc(C)cc4)cc3)[C@@H]2C1 | 14% (inactive)
CC(C)CC#Cc1ccc([C@H]2[C@H]3CN(C(=O)c4cnccn4)CC(=O)N3[C@H]2CO)cc1 | 1.39% (inactive)
COc1ccc(C(=O)Nc2ccc3c(c2)OC[C@H](C)N(C(C)=O)C[C@@H](C)[C@@H](OC)CN(C)C3=O)cc1 | -16% (inactive)
CCC(=O)N1CC2(CN(Cc3ccc(Cl)cc3)C2)c2c([nH]c3cc(OC)ccc23)[C@@H]1CO | -4.36% (inactive)
C[C@H]1CCCCO[C@H](CN(C)S(C)(=O)=O)[C@@H](C)CN([C@@H](C)CO)C(=O)c2cc(NC(=O)C3CCCCC3)ccc2O1 | 3.69% (inactive)
CC(C)(O)C#Cc1ccc([C@H]2[C@H]3CN(C(=O)c4ccncc4)CCCCN3[C@H]2CO)cc1 | -11.2% (inactive)
O=C(C[C@H]1CC[C@H]2[C@@H](COC[C@@H](O)CN2C(=O)Nc2ccc(C(F)(F)F)cc2)O1)NC1Cc2ccccc2C1 | 9.1% (inactive)
CC=Cc1ccc2n(c1=O)C[C@H]1[C@H](CO)[C@@H](C(=O)NCCc3cn(C)cn3)[C@@H]2N1C(=O)CC (mixture of isomers) | -3.21% (inactive)
COCC#Cc1cnc2c(c1)C(=O)N([C@H](C)CO)C[C@@H](C)[C@@H](CN(C)C(=O)Nc1cccc(F)c1)O2 | -1.97% (inactive)
O=C(C[C@@H]1C[C@H]2c3cc(NS(=O)(=O)c4ccc(F)cc4)ccc3O[C@H]2[C@@H](CO)O1)NCc1ccccc1F | -3.71% (inactive)

Compound | inhibition
O=C(C[C@H]1C=C[C@H](NC(=O)NC2CCCCC2)[C@H](CO)O1)NCc1ccccc1 | 11.3% (inactive)
C[C@H]1CN([C@@H](C)CO)C(=O)c2cc(C#CC3CCCC3)cnc2O[C@H]1CN(C)C(=O)c1ccncc1 | 11.5% (inactive)
CCOc1ccc(N(CC(=O)NCCOc2ccccc2OC)S(=O)(=O)c2ccccc2)cc1 | 116% (active)
COc1cccc2c1C(=O)c1c(O)c3c(c(O)c1C2=O)CC(O)(C(C)=NNC(=O)c1ccc(Cl)c(Cl)c1)CC3OC1CC(N)C(O)C(C)O1 (stereo not drawn) | 189% (active)
O=C(N[C@@H]1CC[C@@H](CC(=O)N2CCc3ccccc3C2)O[C@@H]1CO)C1CCOCC1 | 13.9% (inactive)
CCC(=O)N1CCCCN2[C@H](C1)[C@@H](c1ccc(/C=C/c3ccccc3)cc1)[C@@H]2CO | 3.9% (inactive)
CCCNC(=O)N1C[C@H](C)[C@@H](OC)CN(C)C(=O)c2ccc(NS(=O)(=O)CC(F)(F)F)cc2OC[C@@H]1C | -4.41% (inactive)
CC(C)NC(=O)N(C)C[C@@H]1Oc2cc(C#C[C@H](C)O)ccc2S(=O)(=O)N([C@@H](C)CO)C[C@H]1C | -1.62% (inactive)
COc1ccc(NC(=O)N[C@H]2CC[C@@H](CCNS(=O)(=O)c3cccc(Cl)c3)O[C@H]2CO)cc1 | 18.1% (inactive)
COC(=O)c1cc2c(c3c4ccccc4n(S(=O)(=O)c4cccc(C)c4)c13)C(=O)N(Cc1ccccc1)C2 | -0.199% (inactive)
COc1ccc(CN(C)C[C@H]2Oc3ccc(NS(=O)(=O)c4ccc(C)cc4)cc3C(=O)N([C@@H](C)CO)C[C@H]2C)cc1 | -4.3% (inactive)
Cc1cccc(S(=O)(=O)N2C[C@H]3[C@@H](c4ccccc42)[C@H](CO)N3Cc2ccc3c(c2)OCO3)c1 | 7.88% (inactive)
C[C@H]1CN([C@@H](C)CO)C(=O)CCCn2cc(nn2)CO[C@H]1CN(C)S(=O)(=O)c1ccc2ccccc2c1 | 1.04% (inactive)
CO[C@@H]1CN(C)C(=O)c2cc(NC(=O)C3CCC3)ccc2OC[C@H](C)N(C(=O)CN(C)C)C[C@@H]1C | 1.09% (inactive)
C[C@@H]1CN([C@H](C)CO)C(=O)c2cc(-c3ccncc3)cnc2O[C@@H]1CN(C)C(=O)Cc1cccnc1 | 11.8% (inactive)
CN1C(=O)c2cc(NC(=O)C3CCOCC3)ccc2OC[C@@H]2O[C@H](CC(=O)NCc3ccccc3F)CC[C@H]21 | 4.38% (inactive)
N#C[C@H]1[C@@H](c2ccccc2C2=CCCC2)[C@H](CO)N1C(=O)c1cccc(F)c1 | 7.35% (inactive)
COC(=O)C(CC#Cc1ccc2c(c1)[C@]1(C(=O)N2)[C@H](c2ccccc2OCCO)N2[C@H](c3ccccc3)[C@H](c3ccccc3)OC(=O)[C@H]2[C@@H]1C(N)=O)C(=O)OC | -5.68% (inactive)
CNS(=O)(=O)c1ccc2c(c1)[nH]c(=S)n2C | 82.4% (active)
CNC[C@@H]1Oc2ncc(-c3ccc(F)cc3)cc2C(=O)N([C@H](C)CO)C[C@@H]1C | 6.49% (inactive)
C[C@@H]1CN([C@H](C)CO)C(=O)CCCn2cc(nn2)CO[C@H]1CN(C)S(C)(=O)=O | -42.7% (inactive) and 116% (active) and -0.12% (inactive)
